Measurements reported in ChEMBL document CHEMBL5620424, “Design, synthesis and evaluation of novel 2-phenyl-3-(1H-pyrazol-4-yl)pyridine positive allosteric modulators for the M4 mAChR” (Eur J Med Chem, 2023).
The source made the active and inactive calls. The calls are words filed in the database; no cut-off is given here.

How the values were obtained:
[1] = target: T1, Muscarinic acetylcholine receptor M4 (Homo sapiens) (UniProt P08173); test: Positive allosteric modulation at human M4 mAChR expressed in Flp-In-CHO cells co-expressing CAMYEL biosensor assessed as ACh-mediated cAMP signalling co-operativity (log alpha beta) incubated for 5 mins by BRET assay; assay type: functional, cell-based; settings: filed as positive allosteric modulator
T1 sequence (whole entry): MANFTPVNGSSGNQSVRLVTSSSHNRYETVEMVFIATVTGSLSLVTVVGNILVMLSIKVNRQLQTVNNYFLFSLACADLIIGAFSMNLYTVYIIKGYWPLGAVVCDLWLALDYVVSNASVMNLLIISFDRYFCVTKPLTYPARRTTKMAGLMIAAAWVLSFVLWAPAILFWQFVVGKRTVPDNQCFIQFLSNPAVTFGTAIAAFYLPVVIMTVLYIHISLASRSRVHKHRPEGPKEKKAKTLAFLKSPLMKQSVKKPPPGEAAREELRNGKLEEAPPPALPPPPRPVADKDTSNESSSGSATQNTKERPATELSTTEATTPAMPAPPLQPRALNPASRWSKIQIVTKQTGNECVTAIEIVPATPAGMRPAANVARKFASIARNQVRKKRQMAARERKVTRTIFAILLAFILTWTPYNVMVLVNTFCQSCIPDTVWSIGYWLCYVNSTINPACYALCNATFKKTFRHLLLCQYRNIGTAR
How it was run: (§1)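 CAMYEL-transfected FlpInCHO-hM4 cells (48 h post-transfection) given ACh and modulator concentration ranges in full interaction design, 5 min at 37 °C; BRET read with coelenterazine h. Fit to complete operational model of allosterism and agonism with ACh KA and modulator KB fixed from binding assays. Gives log τB and log αβ. 4–5 experiments in duplicate.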

[2] = Drug concentration in plasma of naive C57BL/6J mouse at 10 mg/kg, ip measured after 20 to 30 mins; assay type: ADME, organism-based; settings: in vivo, time 20-30 min
How it was run: (§2)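 Male C57Bl/6J mice, naïve, 10–12 weeks old, dosed i.p. at 10 mg/kg in 10% DMSO, 1.1% Tween 80, 21.8 mM Tris. Blood by cardiac puncture under anaesthesia at 20 or 90 min (n = 2–3 per time point). Brain concentration corrected for compound in brain vasculature. Mean nM ± SEM reported; Kp = Cbrain/Cplasma, reported as a range.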

[3] = Drug concentration in brain of naive C57BL/6J mouse at 10 mg/kg, ip measured after 20 to 30 mins; assay type: ADME, organism-based; settings: in vivo, time 20-30 min, read-out: Ct; how it was run: as §2
[4] = target: T1, Muscarinic acetylcholine receptor M4 (Homo sapiens); test: Positive allosteric modulation at human M4 mAChR expressed in Flp-In-CHO cells co-expressing CAMYEL biosensor assessed as efficacy of ACh-mediated cAMP signalling (log tau B) incubated for 5 mins by BRET assay; assay type: functional, cell-based; settings: filed as positive allosteric modulator; how it was run: as §1
[5] = target: T1, Muscarinic acetylcholine receptor M4 (Homo sapiens); test: Positive allosteric modulation at Rluc-tagged human M4 mAChR expressed in Flp-In-CHO cells co-expressing eYFP-tagged beta-arrestin 2 assessed as efficacy of ACh-mediated beta-arrestin 2 recruitment (log tau B) incubated for 5 mins by luminometry; assay type: cell-based; settings: filed as positive allosteric modulator
How it was run: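 FlpInCHO cells co-transfected with human M4-Rluc8 (20 ng/well) and β-arrestin-2-eYFP (80 ng/well) using PEI, assayed after 48 h. Coelenterazine h (5 μM) preincubated 5 min, then ACh plus modulator ranges for 5 min at 37 °C; BRET at 475/535 nm. Fit to simplified operational model with slope 1 and KB fixed from binding. 4–5 experiments in duplicate.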

[6] = target: T2, Muscarinic acetylcholine receptor M1 (Homo sapiens) (UniProt P11229); test: Positive allosteric modulation at human M1 mAChR expressed in Flp-In-CHO cells at 10 uM incubated for 5 mins by AlphaScreen SureFire Ultra pERK1/2 assay
T2 sequence (whole entry): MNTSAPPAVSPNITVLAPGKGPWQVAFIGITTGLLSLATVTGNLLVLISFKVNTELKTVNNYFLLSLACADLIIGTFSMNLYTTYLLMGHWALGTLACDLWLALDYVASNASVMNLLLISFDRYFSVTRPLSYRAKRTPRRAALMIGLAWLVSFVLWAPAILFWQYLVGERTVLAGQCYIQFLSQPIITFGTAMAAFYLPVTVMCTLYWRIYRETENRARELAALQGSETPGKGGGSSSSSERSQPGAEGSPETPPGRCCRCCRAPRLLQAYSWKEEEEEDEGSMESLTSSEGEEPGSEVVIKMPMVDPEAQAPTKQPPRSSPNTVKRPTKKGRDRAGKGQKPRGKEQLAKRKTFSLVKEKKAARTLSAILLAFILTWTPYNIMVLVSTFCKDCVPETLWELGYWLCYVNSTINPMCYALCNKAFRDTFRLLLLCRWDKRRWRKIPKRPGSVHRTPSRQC

[7] = Drug concentration in plasma of naive C57BL/6J mouse at 10 mg/kg, ip measured after 90 mins; assay type: ADME, organism-based; how it was run: as §2
[8] = Drug concentration in brain of naive C57BL/6J mouse at 10 mg/kg, ip measured after 90 mins; assay type: ADME, organism-based; settings: read-out: Ct; how it was run: as §2
[9] = target: T1, Muscarinic acetylcholine receptor M4 (Homo sapiens); test: Positive allosteric modulation at human M4 mAChR expressed in Flp-In-CHO cells assessed as increase in ERK1/2 phosphorylation at 10 uM incubated for 5 mins […]; assay type: cell-based; settings: filed as positive allosteric modulator
How it was run: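 FlpInCHO cells stably expressing human M1–M5 mAChRs, serum-deprived in HBSS 4 h at 37 °C, then ACh (10 nM–10 μM) with or without modulator at 10 μM for 5 min at 37 °C. Cells lysed and frozen overnight. pERK1/2 measured by AlphaScreen SureFire Ultra, as % of response to 10% FBS.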

[10] = target: T1, Muscarinic acetylcholine receptor M4 (Homo sapiens); test: Positive allosteric modulation at human M4 mAChR expressed in Flp-In-CHO cells co-expressing CAMYEL biosensor assessed as change in maximum ACh-mediated response at 10 uM incubated for 5 mins by BRET assay relative to control; assay type: cell-based
How it was run: (§3)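 FlpInCHO cells stably expressing human M4 mAChR, transiently transfected with CAMYEL cAMP BRET biosensor (60 ng/well, PEI), assayed 48 h later in HBSS pH 7.4. Full ACh concentration-response curve alone or with modulator at 1 or 10 μM, co-added with coelenterazine h (5 μM), 5 min, 37 °C. Three-parameter logistic fit; ACh curve values subtracted from ACh+modulator values. Δbaseline and ΔEmax given as % of maximal ACh response without modulator. 4 experiments in duplicate, SEM pooled.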

[11] = target: T1, Muscarinic acetylcholine receptor M4 (Homo sapiens); test: Positive allosteric modulation at human M4 mAChR expressed in Flp-In-CHO cells co-expressing CAMYEL biosensor assessed as change in ACh-mediated response incubated for 5 mins by BRET assay; assay type: cell-based; settings: filed as positive allosteric modulator; how it was run: as §3
[12] = filed as positive allosteric modulator

Compound | log(activity) [1] | concentration [2] [nM] | concentration [3] [nM] | log(activity) [4] | log(activity) [5] | Activity [6] | concentration at 1.5 h [7] [nM] | concentration at 1.5 h [8] [nM] | Activity [9] | Emax [10, 12] [%] | deltapEC50 [11] | Emax [10] [%]
Cc1ccc(-c2cnn(CC3CCCC3)c2)c(-c2ccc3c(c2)C(=O)N(C)C3)n1 | 2.34 | 2440 | 481 | -0.45 | 0.99 | inactive | 14 | 9 | Active | 44.7 | 1.48 | –
Cc1ccc(-c2cnn(CC3CCCC3)c2)c(-c2ccc(N)c([N+](=O)[O-])c2)n1 | 1.91 | 2430 | 982 | -1.29 | 0.39 | inactive | 657 | 373 | Active | – | 1.27 | 5.6
Cc1ccc(-c2cnn(CC3CCCC3)c2)c(-c2ccc(F)c(F)c2)n1 | 2.65 | 915 | 2140 | -0.07 | 0.31 | inactive | 159 | 255 | Active | 129 | 0.76 | –
